In assay [1] the test system is HT-29. In words: Blockade of cell cycle progression in human HT-29 cells. It is filed as functional, cell-based.
Assay [2] concerns HT-29. As to the kind of experiment: Cytotoxicity against human HT-29 cells after 72 hrs by MTT assay. The format is functional, cell-based. The settings on record: HT-29, 72 h. A digest of the protocol:
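HT-29 cells, grown in DMEM with 2 mM L-glutamine, 10% heat-inactivated FBS and 1% penicillin/streptomycin at 37 °C, seeded at 1 × 10⁵ cells/ml and exposed 72 h to a range of compound concentrations in DMSO. Cells were then given MTT 3 h, formazan dissolved in SDS/formamide lysis buffer pH 4.7, and absorbance read at 620 nm. Values are % of untreated control; IC50 is from ≥3 experiments.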

Assay [3] concerns HT-29. In words: Induction of apoptosis in human HT-29 cells after 48 hrs using propidium iodide staining by flow cytometry in presence of Z-VAD-FMK. The format is functional, cell-based. A digest of the protocol:
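HT-29 cells were pretreated with the general caspase inhibitor Z-VAD-FMK at 50 μM for 30 min before compound was added, then incubated 48 h. Nuclei were stained with PI in 0.1% citrate/0.1% Triton X-100 for 30 min at 4 °C in the dark. Hypodiploid % was scored by flow cytometry. Three experiments in triplicate; Bonferroni test.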

Assay [4] deals with HT-29. In words: Induction of apoptosis in human HT-29 cells assessed as hypodiploid DNA content at 0.1 uM after 48 hrs using propidium iodide staining by flow cytometry. The format is functional. In outline: (§1)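 Cultured HT-29 cells were plated at 5 × 10⁵ per 6-cm dish the day before treatment, then exposed 48 h to 0.1–5 μM. Cells were washed in PBS and taken up in 0.1% sodium citrate, 0.1% Triton X-100 and 50 μg/ml PI for 30 min at 4 °C in the dark. Nuclei were run by flow cytometry with debris gated out by forward scatter, and % hypodiploid nuclei counted. Three experiments in triplicate.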

The subject of assay [5] is HT-29. As to the kind of experiment: Induction of apoptosis in human HT-29 cells after 48 hrs assessed as hypodiploid DNA content using propidium iodide staining by flow cytometry. The format is functional, cell-based. In outline: as §1
Assay [6] addresses DNA topoisomerase 2-alpha (Homo sapiens) (UniProt P11388). As to the kind of experiment: Inhibition of human recombinant topoisomerase 2alpha-mediated pBR322 DNA cleavage after 30 mins.
The target is the same in assay [7]. As to the kind of experiment: Inhibition of human recombinant topoisomerase 2alpha-mediated pBR322 DNA cleavage at 10 uM after 30 mins.
For assay [8], the system named is HT-29. As to the kind of experiment: Induction of apoptosis in human HT-29 cells assessed as hypodiploid DNA content at 0.5 uM after 48 hrs using propidium iodide staining by flow cytometry. The format is functional, cell-based. In outline: as §1

Calls of active or inactive are those of the source. No cut-off for these calls is given here.

Chain of DNA topoisomerase 2-alpha (Homo sapiens) (P11388 whole entry): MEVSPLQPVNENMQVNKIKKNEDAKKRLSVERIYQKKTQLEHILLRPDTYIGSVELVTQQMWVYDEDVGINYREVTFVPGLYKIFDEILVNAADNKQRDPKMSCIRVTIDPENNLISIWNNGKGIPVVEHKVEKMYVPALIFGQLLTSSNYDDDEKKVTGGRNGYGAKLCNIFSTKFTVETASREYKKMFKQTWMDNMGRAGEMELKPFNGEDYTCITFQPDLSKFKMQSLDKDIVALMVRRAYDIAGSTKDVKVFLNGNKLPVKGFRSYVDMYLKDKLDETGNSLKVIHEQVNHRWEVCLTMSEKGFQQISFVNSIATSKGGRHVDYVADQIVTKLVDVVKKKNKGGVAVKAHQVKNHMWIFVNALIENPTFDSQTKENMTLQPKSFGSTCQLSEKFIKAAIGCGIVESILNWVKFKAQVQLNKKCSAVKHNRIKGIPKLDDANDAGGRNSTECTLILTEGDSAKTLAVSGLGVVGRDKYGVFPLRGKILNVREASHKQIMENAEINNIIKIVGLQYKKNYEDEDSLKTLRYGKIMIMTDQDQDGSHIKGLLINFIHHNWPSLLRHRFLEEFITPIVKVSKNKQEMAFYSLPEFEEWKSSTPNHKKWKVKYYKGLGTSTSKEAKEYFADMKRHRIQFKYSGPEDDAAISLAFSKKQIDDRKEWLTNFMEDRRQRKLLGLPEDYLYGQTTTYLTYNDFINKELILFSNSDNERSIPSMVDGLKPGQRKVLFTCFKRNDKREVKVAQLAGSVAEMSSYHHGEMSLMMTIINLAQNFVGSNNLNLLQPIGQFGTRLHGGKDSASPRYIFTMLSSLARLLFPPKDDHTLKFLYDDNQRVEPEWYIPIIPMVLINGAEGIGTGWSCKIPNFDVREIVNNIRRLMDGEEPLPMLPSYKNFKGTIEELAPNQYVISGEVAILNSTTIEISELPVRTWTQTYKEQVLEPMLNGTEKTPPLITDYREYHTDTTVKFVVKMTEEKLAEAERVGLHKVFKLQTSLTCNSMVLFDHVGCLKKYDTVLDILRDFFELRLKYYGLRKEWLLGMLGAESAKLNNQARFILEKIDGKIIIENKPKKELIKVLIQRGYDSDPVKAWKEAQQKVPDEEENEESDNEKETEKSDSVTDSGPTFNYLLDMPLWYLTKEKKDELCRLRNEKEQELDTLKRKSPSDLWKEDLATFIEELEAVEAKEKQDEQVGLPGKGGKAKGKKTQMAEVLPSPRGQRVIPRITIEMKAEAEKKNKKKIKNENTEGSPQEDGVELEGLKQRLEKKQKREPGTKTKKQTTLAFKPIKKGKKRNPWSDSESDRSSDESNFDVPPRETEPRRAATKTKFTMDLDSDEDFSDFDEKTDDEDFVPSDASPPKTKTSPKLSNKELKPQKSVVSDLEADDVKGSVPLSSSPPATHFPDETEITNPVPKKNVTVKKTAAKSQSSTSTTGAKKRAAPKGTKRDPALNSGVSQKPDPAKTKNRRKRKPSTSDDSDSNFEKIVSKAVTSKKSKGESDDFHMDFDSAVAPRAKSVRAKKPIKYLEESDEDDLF

Take `O=C1c2cccc3cc([N+](=O)[O-])cc(c23)C(=O)N1CCN1CCN(CCN2C(=O)c3cccc4cc([N+](=O)[O-])cc(c34)C2=O)CC1`: in the assay with HT-29 [1], the result was inactive. The compound further yielded an IC50 with HT-29 [2] of 2.1 µM.

For `O=C1c2cccc3cc([N+](=O)[O-])cc(c23)C(=O)N1CCCNCCNCCCN1C(=O)c2cccc3cc([N+](=O)[O-])cc(c23)C1=O`, the outcome (in the assay with HT-29 [3]; in assay [6]; in the assay on HT-29 [1]) was inactive. The Activity with HT-29 [4] was 40%; with HT-29 [5] it was “Dose-dependent effect”. In the assay with HT-29 [2], this compound yielded a 50% inhibitory concentration (IC50) of 0.501 µM.

Regarding `O=C1c2cccc3cc([N+](=O)[O-])cc(c23)C(=O)N1CCCCNCCNCCCNCCNCCCCN1C(=O)c2cccc3cc([N+](=O)[O-])cc(c23)C1=O`, the outcome in assay [7] was Active. For the same compound, in the assay on HT-29 [2], the half-maximal inhibitory concentration (IC50) is 0.16 µM.

Regarding `O=C1c2cccc3cc([N+](=O)[O-])cc(c23)C(=O)N1CCNCCNCCN1C(=O)c2cccc3cc([N+](=O)[O-])cc(c23)C1=O`, the result (in assay [6]; in the assay on HT-29 [1]) was inactive. In addition, it took 0.2 µM to reach half-maximal inhibition with HT-29 [2] (IC50).

On to `O=C1c2cccc3cc([N+](=O)[O-])cc(c23)C(=O)N1CCCNC1CC1NCCCN1C(=O)c2cccc3cc([N+](=O)[O-])cc(c23)C1=O` (stereo not given), for which the result (in the assay with HT-29 [3]; in assay [6]; with HT-29 [1]) was inactive. For the same compound, the result with HT-29 [8] was Active. In the assay on HT-29 [5], the Activity result is “Dose-dependent effect”. In the assay on HT-29 [2], this compound yielded an IC50 of 3.3 µM.

On to `O=C1c2cccc3cccc(c23)C(=O)N1CCCCNCCNCCCNCCNCCCCN1C(=O)c2cccc3cccc(c23)C1=O`, for which, in the assay on HT-29 [2], the concentration for half-maximal inhibition (IC50) came out at 6.1 µM. This counts as single-digit micromolar.

In the case of `O=C1c2cccc3cc([N+](=O)[O-])cc(c23)C(=O)N1CCN1CC2CCC(C1)N2CCN1C(=O)c2cccc3cc([N+](=O)[O-])cc(c23)C1=O`, in the assay with HT-29 [1], the result was inactive. The IC50 in the assay with HT-29 [2] was found to be 7.3 µM.

`C[C@@H]1CN(CCN2C(=O)c3cccc4cc([N+](=O)[O-])cc(c34)C2=O)C[C@H](C)N1CCN1C(=O)c2cccc3cc([N+](=O)[O-])cc(c23)C1=O`: in the assay on HT-29 [1], the outcome was inactive. Besides, the midpoint of inhibition with HT-29 [2], the IC50, lay at 6.1 µM.

`O=C1c2cccc3cccc(c23)C(=O)N1CCNCCCNCCN1C(=O)c2cccc3cccc(c23)C1=O` [ELINAFIDE] had a half-maximal inhibitory concentration (IC50) in the assay with HT-29 [2] of 0.038 µM.
